Measured values as given in paper PMC7670640 (Pharmacology Research & Perspectives, 2020).

Legend:
[1] = Single ascending dose part; type: in vivo, human; conditions: for AUC / Cmax / Tmax / half-life: human, plasma, oral
Outline: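 Healthy men received a single oral dose of test compound after a moderate-fat meal (~600 calories, ~30% from fat). Plasma was taken from ~2 mL whole blood and assayed by HPLC-MS/MS. Cmax, tmax, AUC0-∞, AUC0-24 and terminal half-life came from standard noncompartmental analysis. Dose proportionality was assessed with a power model and ANOVA.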

[2] = Relative bioavailability study: safety and tolerability; type: in vivo, human
[3] = system: HIV‐1 subtypes; assay: Inhibition across HIV‐1 subtypes; conditions: background statement, no reference given
[4] = Multiple ascending dose part; type: in vivo, human; conditions: for AUC / Cmax / Tmax: human, plasma, oral, multiple‐dose; for AUC: AUC0‐24, geometric mean (%CVb); for Cmax: geometric mean (%CVb); for Tmax: median (range)
[5] = Lowest observed adverse effect level in dogs; type: in vivo

C=C(C)[C@@H]1CC[C@]2(NCCN3CCS(=O)(=O)CC3)CC[C@]3(C)[C@H](CC[C@@H]4[C@@]5(C)CC=C(C6=CC[C@@](CF)(C(=O)O)CC6)C(C)(C)[C@@H]5CC[C@]43C)[C@@H]12 [GSK3640254]
dose‐proportionality of Cmax and AUC ([1]; 1‐ to 700‐mg single dose range): approximately dose‐proportional increase in exposure | AUC ([1]; 1 mg): 57 ng·h/mL | Cmax ([1]; 1 mg): 5 ng/mL | Tmax ([1]; 1 mg, tmax, median (range), single dose 1 mg, N = 6): 3.5 h | AUC ([1]; 3 mg): 329 ng·h/mL | Cmax ([1]; 3 mg): 14 ng/mL | half-life ([1]; 3 mg, t1/2, geometric mean (%CVb), single dose 3 mg, N = 6): 20.5 h | Tmax ([1]; 3 mg, tmax, median (range), single dose 3 mg, N = 6): 4.5 h | AUC ([1]; 10 mg): 1230 ng·h/mL | Cmax ([1]; 10 mg): 47 ng/mL | Tmax ([1]; 10 mg, tmax, median (range), single dose 10 mg, N = 6): 3.5 h | AUC ([1]; 30 mg): 2990 ng·h/mL | Cmax ([1]; 30 mg): 130 ng/mL | Tmax ([1]; 30 mg, tmax, median (range), single dose 30 mg, N = 6): 4 h | AUC ([1]; 100 mg): 8540 ng·h/mL | Cmax ([1]; 100 mg): 372 ng/mL | Tmax ([1]; 100 mg, tmax, median (range), single dose 100 mg, N = 6): 3.8 h | AUC ([1]; 200 mg): 15000 ng·h/mL | Cmax ([1]; 200 mg): 579 ng/mL | Tmax ([1]; 200 mg, tmax, median (range), single dose 200 mg, N = 6): 3 h | AUC ([1]; 400 mg): 43000 ng·h/mL | Cmax ([1]; 400 mg): 1880 ng/mL | Tmax ([1]; 400 mg, tmax, median (range), single dose 400 mg, N = 6): 3.3 h | AUC ([1]; 700 mg): 39700 ng·h/mL | Cmax ([1]; 700 mg): 1720 ng/mL | Tmax ([1]; 700 mg, tmax, median (range), single dose 700 mg, N = 6): 3.3 h | half-life ([1]; estimated half‐life, single‐ and multiple‐dose administration after a moderate‐calorie and ‐fat breakfast): 21.2 to 28.4 h | half-life ([1]; half‐life, abstract summary of the FTIH study): ~24 h | half-life ([1]; mean half‐life, 10‐ to 700‐mg single doses): ~24 h | Tmax ([1]; median tmax, after administration, range across doses): 3 to 4.5 h | change in exposure from 400 to 700 mg ([1]; single dose): no increase in exposure from 400 to 700 mg | time detectable in plasma ([1]; single dose 1 and 3 mg): up to 48 hours | time detectable in plasma ([1]; single dose 10‐700 mg): up to 96 hours | changes in laboratory values, vital signs, or ECG parameters ([2]; in vivo): No clinically significant changes in laboratory values, vital signs, or ECG parameters | participants reporting at least one AE ([2]; of the 14 total participants, all mild): 50% | inhibition across HIV‐1 subtypes [3]: broad‐spectrum inhibition across various HIV‐1 subtypes | AUC ([4]; 50 mg, Day 1, 50 mg, N = 6): 2860 ng·h/mL | Cmax ([4]; 50 mg, Day 1, 50 mg, N = 6): 215 ng/mL | Tmax ([4]; 50 mg, Day 1, 50 mg, N = 6): 3.8 h | AUC ([4]; 100 mg, Day 1, 100 mg, N = 6): 6800 ng·h/mL | Cmax ([4]; 100 mg, Day 1, 100 mg, N = 6): 536 ng/mL | Tmax ([4]; 100 mg, Day 1, 100 mg, N = 6): 4.3 h | AUC ([4]; 320 mg, Day 1, 320 mg, N = 7): 13500 ng·h/mL | Cmax ([4]; 320 mg, Day 1, 320 mg, N = 7): 1040 ng/mL | Tmax ([4]; 320 mg, Day 1, 320 mg, N = 7): 4 h | increase in exposure upon repeat dosing ([4]; in vivo): two‐ to three‐fold | dose‐proportionality of Cmax and AUC ([4]; multiple‐dose administration 50‐320 mg): trend toward less than dose‐proportional increases in exposure | time to steady state ([4]; repeat once‐daily dosing): ≤ 8 days | attainment of steady state (slope of trough concentration vs time close to zero) ([4]; trough concentrations from all participants): ≤ 8 days | maximum recommended starting dose [MRSD] based on lowest observed adverse effect level in dogs ([5]; calculated from dog level of 1 mg/kg): approximately 3.2 mg | lowest observed adverse effect level ([5]; dogs, absence of a NOAEL in dogs): 1 mg/kg
